Test results from ChEMBL document CHEMBL1143425, “Paradoxical growth effect of caspofungin observed on biofilms and planktonic cells of five different Candida species” (2007).
Values after ≈ are worked out from the molar mass of the structure shown. Active and inactive are the calls of the source.

Columns and labels:
[1] = system: Candida tropicalis; experiment: Antimicrobial activity against Candida tropicalis BR-A14 grown as planktonic cell after 48 hrs by XTT reduction assay; type: functional
Procedure, shortened: (§1)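 Planktonic broth microdilution followed CLSI M27-A2, with caspofungin dissolved in water. After 48 h, XTT-menadione was added to each well and plates were incubated 1 h at 35°C in the dark. Cells were pelleted by centrifugation and the supernatant was read at 490 nm. MIC was the lowest concentration giving a 50% drop in metabolic activity versus the drug-free control. PG was ≥20% of drug-free activity above the MIC.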

[2] = system: Candida tropicalis; experiment: Antimicrobial activity against Candida tropicalis BR-A24 grown as planktonic cell after 48 hrs by XTT reduction assay; type: functional
Procedure, shortened: (§2)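 Planktonic broth microdilution followed CLSI M27-A2, with caspofungin dissolved in water. After 48 h, XTT-menadione was added to the wells and plates were kept 1 h at 35°C in the dark. Plates were then centrifuged and supernatant A490 was read. MIC was the lowest concentration giving a 50% decrease in metabolic activity versus drug-free control. Paradoxical growth was defined as ≥20% of control activity above the MIC.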

[3] = system: Candida parapsilosis; experiment: Antimicrobial activity against Candida parapsilosis BR-A27 grown as planktonic cell after 48 hrs by XTT reduction assay; type: functional; conditions: Lodderomyces parapsilosis; procedure, shortened: as §2
[4] = system: Candida orthopsilosis; experiment: Antimicrobial activity against Candida orthopsilosis BR-A36 grown as planktonic cell after 48 hrs by XTT reduction assay; type: functional; conditions: Lodderomyces orthopsilosis
Procedure, shortened: (§3)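 Planktonic cells were tested by CLSI M27-A2 broth microdilution with caspofungin in water, incubated 48 h. XTT-menadione was added to each well, plates were held 1 h at 35°C in the dark and centrifuged, and supernatant absorbance was read at 490 nm. MIC was defined as 50% decrease in metabolic activity versus drug-free control. PG was defined as ≥20% of control activity at concentrations above MIC.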

[5] = system: Candida metapsilosis; experiment: Antimicrobial activity against Candida metapsilosis BR-A40 grown as planktonic cell assessed as paradoxical growth after 48 hrs by XTT reduction assay; type: functional, organism-based; procedure, shortened: as §3
[6] = system: Candida metapsilosis; experiment: Antimicrobial activity against Candida metapsilosis BR-A43 grown as planktonic cell after 48 hrs by XTT reduction assay; type: functional; conditions: Lodderomyces metapsilosis; procedure, shortened: as §3
[7] = system: Candida metapsilosis; experiment: Antimicrobial activity against Candida metapsilosis BR-A44 grown as planktonic cell after 48 hrs by XTT reduction assay; type: functional; conditions: Lodderomyces metapsilosis; procedure, shortened: as §3
[8] = system: Candida albicans; experiment: Antimicrobial activity against Candida albicans BR-A4 grown as planktonic cell assessed as paradoxical growth after 48 hrs by XTT reduction assay; type: functional, organism-based; procedure, shortened: as §3
[9] = system: Candida tropicalis; experiment: Antimicrobial activity against Candida tropicalis BR-A14 grown as planktonic cell assessed as concentration producing paradoxical growth after 48 hrs by XTT reduction assay; type: functional; procedure, shortened: as §1
[10] = system: Candida parapsilosis; experiment: Antimicrobial activity against Candida parapsilosis BR-A31 grown as planktonic cell assessed as paradoxical growth after 48 hrs by XTT reduction assay; type: functional, organism-based; procedure, shortened: as §1
[11] = system: Candida metapsilosis; experiment: Antimicrobial activity against Candida metapsilosis BR-A42 grown as planktonic cell assessed as paradoxical growth after 48 hrs by XTT reduction assay; type: functional, organism-based; procedure, shortened: as §3
[12] = system: Candida albicans; experiment: Antimicrobial activity against Candida albicans BR-A2 grown as biofilm after 48 hrs by XTT reduction assay; type: functional
Procedure, shortened: (§4)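 Isolates were grown on Sabouraud agar (30°C, 24 h), then overnight in RPMI 1640 with MOPS, pH 7.0, at 35°C with shaking. Cells were washed and set to ~1 × 10^7 cells/ml, attached 1.5 h at 37°C, and grown 24 h. Biofilms were then exposed to caspofungin in 10 twofold dilutions (2–1,024 μg/ml) for 48 h at 35°C with shaking. Read-out was XTT-menadione, 1 h, 35°C, dark, A490, cell-free blank subtracted. MIC was the 50% drop in activity versus drug-free control. Tested in duplicate.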

[13] = system: Candida tropicalis; experiment: Antimicrobial activity against Candida tropicalis BR-A9 grown as biofilm after 48 hrs by XTT reduction assay; type: functional; procedure, shortened: as §4
[14] = system: Candida tropicalis; experiment: Antimicrobial activity against Candida tropicalis BR-A14 grown as biofilm after 48 hrs by XTT reduction assay; type: functional
Procedure, shortened: (§5)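 Clinical isolates were grown overnight (18 h, 35°C, 120 rpm) in RPMI 1640 with MOPS, pH 7.0, then washed and set to ~1 × 10^7 cells/ml. Cells attached for 1.5 h at 37°C, 75 rpm, then biofilms grew 24 h. Caspofungin was given as doubling dilutions of 2–1,024 μg/ml for 48 h at 35°C, 75 rpm. Read-out was XTT-menadione in PBS, 1 h at 35°C in the dark, A490, cell-free blank subtracted. MIC was a 50% drop in activity versus drug-free; PG was >50% of control above MIC. Run in duplicate.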

[15] = system: Candida tropicalis; experiment: Antimicrobial activity against Candida tropicalis BR-A24 grown as biofilm after 48 hrs by XTT reduction assay; type: functional; procedure, shortened: as §4
[16] = system: Candida parapsilosis; experiment: Antimicrobial activity against Candida parapsilosis BR-A26 grown as biofilm after 48 hrs by XTT reduction assay; type: functional; conditions: Lodderomyces parapsilosis; procedure, shortened: as §5
[17] = system: Candida metapsilosis; experiment: Antimicrobial activity against Candida metapsilosis BR-A41 grown as biofilm after 48 hrs by XTT reduction assay; type: functional; conditions: Lodderomyces metapsilosis
Procedure, shortened: (§6)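 Sabouraud-grown cells were shaken overnight (18 h, 120 rpm, 35°C) in RPMI 1640 with MOPS at pH 7.0, then washed and set at ~1 × 10^7 cells/ml. Attachment lasted 1.5 h at 37°C, and growth ran 24 h before challenge. Caspofungin was added in RPMI at 2–1,024 μg/ml (10 doublings) for 48 h at 35°C with shaking. XTT-menadione was read at 490 nm after 1 h at 35°C in the dark, with blank wells subtracted. MIC was taken as 50% reduction versus drug-free wells, and PG as >50% of control above MIC. Assays were run in duplicate.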

[18] = system: Candida metapsilosis; experiment: Antimicrobial activity against Candida metapsilosis BR-A43 grown as biofilm after 48 hrs by XTT reduction assay; type: functional; conditions: Lodderomyces metapsilosis; procedure, shortened: as §6
[19] = system: Candida tropicalis; experiment: Antimicrobial activity against Candida tropicalis BR-A20 grown as biofilm assessed as concentration producing paradoxical growth after 48 hrs by XTT reduction assay; type: functional; procedure, shortened: as §5
[20] = system: Candida orthopsilosis; experiment: Antimicrobial activity against Candida orthopsilosis BR-A37 grown as biofilm assessed as concentration producing paradoxical growth after 48 hrs by XTT reduction assay; type: functional; procedure, shortened: as §6
[21] = system: Candida orthopsilosis; experiment: Antimicrobial activity against Candida orthopsilosis BR-A38 grown as biofilm assessed as paradoxical growth after 48 hrs by XTT reduction assay; type: functional, organism-based; procedure, shortened: as §6
[22] = system: Candida metapsilosis; experiment: Antimicrobial activity against Candida metapsilosis BR-A40 grown as biofilm assessed as concentration producing paradoxical growth after 48 hrs by XTT reduction assay; type: functional; procedure, shortened: as §6
[23] = system: Candida parapsilosis; experiment: Antimicrobial activity against Candida parapsilosis 22019 grown as biofilm assessed as concentration producing paradoxical growth after 48 hrs by XTT reduction assay; type: functional; procedure, shortened: as §6
[24] = system: Candida parapsilosis; experiment: Effect on morphology in Candida parapsilosis grown as planktonic cells assessed as rounding and clumping at 16 ug/ml after 48 hrs; type: functional, organism-based
Procedure, shortened: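 Clinical isolates were tested by CLSI M27-A2 broth microdilution with caspofungin dissolved in sterile water. After 48 h incubation, cells were taken from drug-containing and drug-free control wells. They were examined by light microscopy at ×400 for hyphae or pseudohyphae, rounding or clumping, and enlarged globose cells.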

[25] = system: Candida orthopsilosis; experiment: Effect on morphology in Candida orthopsilosis grown as biofilm assessed as inhibition of hyphae and pseudohyphae at 32 ug/ml after 48 hrs; type: functional, organism-based
Procedure, shortened: (§7)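 Biofilms formed in RPMI 1640 wells were exposed to caspofungin for 48 h and compared with drug-free control wells. Wells were examined in the plate under an inverted light microscope at ×200 and photographed.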

[26] = system: Candida metapsilosis; experiment: Effect on morphology in Candida metapsilosis grown as biofilm assessed as inhibition of hyphae and pseudohyphae at 16 ug/ml after 48 hrs; type: functional, organism-based; procedure, shortened: as §7

## CC[C@H](C)C[C@H](C)CCCCCCCCC(=O)N[C@H]1C[C@@H](O)[C@@H](NCCN)NC(=O)[C@@H]2[C@@H](O)CCN2C(=O)[C@H]([C@H](O)CCN)NC(=O)[C@H]([C@H](O)[C@@H](O)c2ccc(O)cc2)NC(=O)[C@@H]2C[C@@H](O)CN2C(=O)[C@H]([C@@H](C)O)NC1=O [CASPOFUNGIN]
[1]
  MIC: 0.5 µg/mL (≈ 0.457 µM)
[2]
  MIC: 1 µg/mL (≈ 0.915 µM)
[3]
  MIC: 2 µg/mL (≈ 1.83 µM)
[4]
  MIC: 1 µg/mL (≈ 0.915 µM)
[5]
  Activity: inactive
[6]
  MIC: 2 µg/mL (≈ 1.83 µM)
[7]
  MIC: 2 µg/mL (≈ 1.83 µM)
[8]
  Activity: Active
[9]
  Activity: 8 µg/mL
[10]
  Activity: inactive
[11]
  Activity: inactive
[12]
  MIC: 2 µg/mL (≈ 1.83 µM)
[13]
  MIC: 2 µg/mL (≈ 1.83 µM)
[14]
  MIC: 256 µg/mL (≈ 234 µM)
[15]
  MIC: 2 µg/mL (≈ 1.83 µM)
[16]
  MIC: 256 µg/mL (≈ 234 µM)
[17]
  MIC: 2 µg/mL (≈ 1.83 µM)
[18]
  MIC: 2 µg/mL (≈ 1.83 µM)
[19]
  Activity: 8 µg/mL
[20]
  Activity: 32 µg/mL
[21]
  Activity: Active
[22]
  Activity: 16 µg/mL
[23]
  Activity: 16 µg/mL
[24]
  Activity: Active
[25]
  Activity: Active
[26]
  Activity: Active
